The source made the active and inactive calls.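 How the source made its calls, unless noted: active means inhibition above 20% together with a positive visual image hit; inconclusive means visual image hit but inhibition not above 20%; inactive means no visual image hit.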
Assays:
[1] = inhibitors of TNFa-induced NFkB p65 translocation, primary screen, imaging, HUVEC, MLSMR starter and 10KST1 sets (AID 438); details: HUVEC TNFa-induced p65 nuclear translocation; cell count: measured here: nuclei count (cytotoxicity indicator), at 2.08 µM; inhibition: at 2 µM, stronger effect = higher value, 0% TNFa-plus-vehicle, 100% no-TNFa wells;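 further: compound added about 3h40 before a 20 min TNFalpha stimulation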;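 on inhibition: signal is the nuclear over cytoplasmic p65 intensity ratio per well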
[2] = inhibitors of mutant huntingtin aggregation, primary screen, imaging, exon1htt(103Q)mCFP cells, high-content imaging (AID 483;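 active means visual image review flags a hit and inhibition of aggregation exceeds 20%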;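 further: compound exposure lasted 3 days before fixation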;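 on nuclei count: percent of the per-plate median nuclei count of sample wells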); details: exon1htt(103Q)mCFP cell line, aggregate imaging, at 2 µM; inhibition of aggregation: stronger effect = higher value; nuclei count: measured here: cell count, toxicity
[3] = inhibitors of E-selectin induction by TNFa, primary screen, imaging, HUVEC, immunofluorescence, MLSMR starter and 10KST1 sets (AID 487;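 active means visually confirmed hit in the image check and inhibition above 20%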;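 on inhibition: signal is fraction of cell area covered by stained E-selectin grains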;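 on nuclei count: 100% = median nuclei count of all wells on the same plate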); details: HUVEC TNFalpha-induced E-selectin immunofluorescence imaging, at 2 µM; inhibition: stronger effect = higher value; nuclei count: measured here: cell number, toxicity
[4] = biological target: Voltage-gated potassium channel subunit beta-2 (Rattus norvegicus) (UniProt P62483); test: KvBeta enzyme negative modulators, primary screen, biochemical, NADPH fluorescence (AID 622;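 active means fluorescence slope higher than the sample average by over 3 SD, cut at about -0.22 in these data, passing the limit was not always enough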;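 further: slope of raw intensity against log time taken from 70 to 1610 s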); details: recombinant KvBeta, 4-cyanobenzaldehyde reduction, at 10 µM, stronger effect = higher value
[5] = biological target: Voltage-gated potassium channel subunit beta-2 (Rattus norvegicus) (UniProt P62483); test: KvBeta positive modulators, primary screen, biochemical, NADPH fluorescence (AID 623;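 active means NADPH fluorescence slope more negative than the mean of all samples by about 3 SD, 99.7% confidence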;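 further: fluorescence intensity change per second fitted from 20 to 320 s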); details: Recombinant KvBeta, NADPH fluorescence decrease slope, 10 min; at 10 µM; stronger effect = lower value
[6] = biological target: Muscarinic acetylcholine receptor M4 (Homo sapiens) (UniProt P08173); test: compounds altering M4/GIRK thallium flux, either direction, primary screen, M4 allosteric agonist project, cell-based, HEK293 M4/GIRK, BTC-AM (AID 625;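 active means fluorescence slope after compound addition differing from the mean of all tested samples at 99.7% confidence, mostly higher but some lower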;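 further: thallium influx through GIRK channels coupled to M4 in HEK293 cells with BTC-AM dye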); details: at 10 µM, actives lie on both sides
In short: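 assay system = HEK293 cells with M4 receptor and GIRK channels | medium = pH 7.3 thallium assay buffer | doses = 10 µM final, single point | timing = cells overnight at 37 °C, BTC-AM loading 1 h, reads 2 min total | signal = BTC-AM fluorescence, 1 Hz kinetic reads | read-out = post-addition slope, 15–24 s, of baseline-normalized fluorescence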

[7] = inhibitors of Sendai virus-induced IRF3 signaling, primary screen, TLR/RLR signaling modifier project, cell-based, Sendai virus stimulus, luciferase, 10K MLSCN set (AID 602276;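 active means inhibition at or above 50% at 10 µM; inactive means inhibition below 50%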;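 further: firefly luciferase from ISG56 promoter only with Renilla not read in this screen; 0% = Sendai virus plus DMSO and 100% = medium plus DMSO without virus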); details: HEK293 RL24 IRF3 luciferase reporter, at 10 µM, stronger effect = higher value
[8] = inhibitors of poly I:C-induced TLR3 signaling, primary screen, cell-based, poly I:C stimulus, luciferase, 10K MLSCN set (AID 602277;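 active means inhibition of the reporter signal at or above 50%; inactive means inhibition below 50%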); details: HEK293-TLR3 RL24 IRF3 luciferase reporter, at 10 µM, stronger effect = higher value

Muscarinic acetylcholine receptor M4 (Homo sapiens), sequence (P08173 whole entry, looked up): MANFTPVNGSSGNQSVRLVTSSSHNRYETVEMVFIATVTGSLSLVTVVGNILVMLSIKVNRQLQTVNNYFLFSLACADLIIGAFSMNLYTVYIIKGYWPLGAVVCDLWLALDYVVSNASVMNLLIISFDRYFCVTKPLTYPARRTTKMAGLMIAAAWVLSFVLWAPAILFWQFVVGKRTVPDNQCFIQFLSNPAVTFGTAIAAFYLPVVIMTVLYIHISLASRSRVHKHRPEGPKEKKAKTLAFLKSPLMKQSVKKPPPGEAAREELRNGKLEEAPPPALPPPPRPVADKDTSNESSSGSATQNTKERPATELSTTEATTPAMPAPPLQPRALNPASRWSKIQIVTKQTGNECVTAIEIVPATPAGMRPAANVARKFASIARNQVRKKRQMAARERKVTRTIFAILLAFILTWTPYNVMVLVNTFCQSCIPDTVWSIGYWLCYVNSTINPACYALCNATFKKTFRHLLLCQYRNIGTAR
Voltage-gated potassium channel subunit beta-2 (Rattus norvegicus), sequence (P62483 whole entry, looked up): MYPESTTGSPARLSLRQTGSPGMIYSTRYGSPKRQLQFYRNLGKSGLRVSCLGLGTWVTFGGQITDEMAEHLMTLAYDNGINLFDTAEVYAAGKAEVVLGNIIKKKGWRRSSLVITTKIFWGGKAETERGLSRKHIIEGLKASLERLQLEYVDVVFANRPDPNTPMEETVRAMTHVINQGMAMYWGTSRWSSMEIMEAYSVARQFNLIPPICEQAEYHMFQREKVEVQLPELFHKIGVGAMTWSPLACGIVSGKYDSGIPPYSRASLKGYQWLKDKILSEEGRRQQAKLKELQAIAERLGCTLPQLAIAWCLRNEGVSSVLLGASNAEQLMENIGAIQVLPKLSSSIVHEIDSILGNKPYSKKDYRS

| Structure (SMILES) | cell count [1] | inhibition [1] | inhibition of aggregation [2] | nuclei count [2] | inhibition [3] | nuclei count [3] | fluorescence slope [4] | NADPH fluorescence slope [5] | fluorescence slope [6] | inhibition [7] | inhibition [8] |
| --- | --- | --- | --- | --- | --- | --- | --- | --- | --- | --- | --- |
| COc1ccc(Cl)cc1C(=O)n1nc(C)cc1C | 346 | -3.3% (inactive) | -15% (inactive) | 106% | -31% (inactive) | 118% | -0.355 (inactive) | -1.5e-05 (inactive) | 0.00581 (inactive) | -16.7% (inactive) | -14.6% (inactive) |
| CS(=O)(=O)Nc1ccc(S(=O)(=O)Nc2nccs2)cc1 | 418 | 5.4% (inactive) | -6.9% (inactive) | 112% | -42.5% (inactive) | 87.9% | -0.399 (inactive) | 7.8e-05 (inactive) | 0.00758 (inactive) | 9.08% (inactive) | 14.5% (inactive) |
| COc1cc(-c2c(C#N)c(N)nc3c2CCCC3)cc(OC)c1OC | 620 | -8.6% (inactive) | 0.1% (inactive) | 101% | -110% (inactive) | 121% | -0.534 (inactive) | -6.8e-05 (inactive) | 0.0058 (inactive) | 20% (inactive) | 26.4% (inactive) |
| Cc1ccc2c(c1C)NC(C)CC2C (centres undefined) | 553 | 9.8% (inactive) | 5.9% (inactive) | 101% | 35.5% (inactive) | 100% | -0.604 (inactive) | -2.8e-05 (inactive) | 0.0052 (inactive) | 11.1% (inactive) | 13.6% (inactive) |
| COc1ccc(NC(=O)Cn2nnc(-c3ccccc3N)n2)cc1OC | 656 | -6.1% (inactive) | 19.9% (inactive) | 100% | -51.2% (inactive) | 121% | -0.595 (inactive) | 1e-05 (inactive) | 0.00531 (inactive) | 17.6% (inactive) | 14.6% (inactive) |
| CC(Oc1ccccc1)C(=O)N1CCCc2ccccc21 (centres undefined) | 474 | 9.1% (inactive) | -2.8% (inactive) | 118% | -43.6% (inactive) | 112% | -0.239 (inactive) | 1.4e-05 (inactive) | 0.00527 (inactive) | 2.1% (inactive) | 29.5% (inactive) |
| O=C(N1CCCCCC1)N1CCN(S(=O)(=O)N2CCCCC2)CC1 | 323 | -2.2% (inactive) | 9.2% (inactive) | 106% | -33.5% (inactive) | 126% | -0.579 (inactive) | -4.8e-05 (inactive) | 0.00553 (inactive) | 24% (inactive) | 12.9% (inactive) |
| OCCN1CCN(CC(O)COc2ccc3ccccc3c2)CC1 (centres undefined) | 581 | -10.8% (inactive) | 0.6% (inactive) | 101% | -51.6% (inactive) | 106% | -0.414 (inactive) | -7.3e-05 (inactive) | 0.00595 (inactive) | 11.6% (inactive) | 15.2% (inactive) |
| c1c2c(cc3sc(N4CCCCC4)nc13)OCCO2 | 266 | -5.8% (inactive) | 14.4% (inactive) | 87.6% | 2.1% (inactive) | 88.9% | -0.54 (inactive) | -9.8e-06 (inactive) | 0.00468 (inactive) | -0.203% (inactive) | -45.7% (inactive) |
| CCCn1c(SCC(=O)Nc2nnc(-c3ccccc3)s2)nnc1-c1ccccn1 | 591 | -5.1% (inactive) | 14.9% (inactive) | 45.4% | 7% (inactive) | 105% | -0.376 (inactive) | 1.2e-05 (inactive) | 0.00563 (inactive) | -15.8% (inactive) | -30% (inactive) |
| O=C(NCCc1cccc(Cl)c1)c1cccnc1 | 341 | -8% (inactive) | -14.1% (inactive) | 95.5% | -194% (inactive) | 119% | -0.562 (inactive) | -1.7e-05 (inactive) | 0.00601 (inactive) | -14.6% (inactive) | -52% (inactive) |
| COC(=O)c1sccc1NC(=O)c1ccncc1 | 467 | 5.7% (inactive) | 7.5% (inactive) | 103% | -36.5% (inactive) | 122% | -0.49 (inactive) | -3.8e-05 (inactive) | 0.00518 (inactive) | 12% (inactive) | -9.7% (inactive) |
| CN1CCCN(C(=O)c2cc(=O)[nH]c3ccccc23)c2nc3ccccc3nc21 | 369 | -0.6% (inactive) | 5.4% (inactive) | 101% | -33% (inactive) | 117% | -0.394 (inactive) | -0.000122 (inactive) | 0.00653 (inactive) | 16.3% (inactive) | 34.1% (inactive) |
| C/C(=C\c1cc(C(=O)O)c(C)o1)CO | 417 | 5.1% (inactive) | 4.9% (inactive) | 94.9% | 39.5% (inactive) | 103% | -0.431 (inactive) | -0.00049 (inactive) | 0.00423 (inactive) | -6.67% (inactive) | -4.63% (inactive) |
| COc1ccc(CNc2nc3nc(C)cc(C)n3n2)cc1OC | 646 | -15.5% (inactive) | 39.5% (active) | 107% | -5.7% (inactive) | 115% | -0.422 (inactive) | -0.000434 (inactive) | 0.00355 (inactive) | 13.3% (inactive) | 12.9% (inactive) |
| C=CCn1c(COc2ccccc2F)nnc1SCC(=O)N1CC(=O)Nc2ccccc21 | 390 | -23.5% (inactive) | 28% (inactive) | 100% | 4% (inactive) | 121% | -0.355 (inactive) | 2.1e-06 (inactive) | 0.00612 (inactive) | -13.7% (inactive) | -13.8% (inactive) |
| O=C(C1CCN(S(=O)(=O)N2CCC3(CC2)OCCO3)CC1)N1CCOCC1 | 648 | 14.8% (inactive) | 17.5% (inactive) | 89.1% | 28.9% (inactive) | 96.9% | -0.571 (inactive) | -8.3e-05 (inactive) | 0.00319 (inactive) | -6.46% (inactive) | -2.34% (inactive) |
| CCOc1ccc(OCC)c(NC(=O)C2CCN(S(=O)(=O)c3cnc[nH]3)CC2)c1 | 377 | -1.3% (inactive) | -15.6% (inactive) | 101% | 22.9% (inactive) | 80.4% | -0.572 (inactive) | -2.9e-05 (inactive) | 0.00665 (inactive) | 4.79% (inactive) | 10.8% (inactive) |
| Cc1cc(O)c(NC(=O)c2ccc(Br)o2)cc1C | 394 | 5.5% (inactive) | -12.4% (inactive) | 103% | -6.8% (inactive) | 116% | -0.299 (inactive) | -6.1e-05 (inactive) | 0.00583 (inactive) | 8.6% (inactive) | -53.5% (inactive) |
| COc1ccc(-n2cc(-c3ccccc3)c3c(N4CCN(CCO)CC4)ncnc32)cc1 | 568 | -26.5% (inactive) | 3.6% (inactive) | 102% | -29.3% (inactive) | 99.1% | -0.519 (inactive) | -6.1e-07 (inactive) | 0.003 (inactive) | 13.2% (inactive) | 25.2% (inactive) |
| CCCCn1c(CN2CCN(CCO)CC2)nc2ccccc21 | 611 | 6.2% (inactive) | -17.9% (inactive) | 112% | 44.3% (inactive) | 84.5% | -0.468 (inactive) | -0.000309 (inactive) | 0.00452 (inactive) | 2.03% (inactive) | 19.1% (inactive) |
| CCC(C)n1[nH]c(=O)c2c(C)cc(C)nc21 (centres undefined) | 405 | 1.8% (inactive) | 2.2% (inactive) | 101% | -50.1% (inactive) | 108% | -0.565 (inactive) | -5.9e-05 (inactive) | 0.00534 (inactive) | 6.37% (inactive) | 15.3% (inactive) |
| COC(=O)c1oc2ccc(Br)cc2c1NC(=O)CN1CCN(C)CC1 | 240 | 6% (inactive) | -3.2% (inactive) | 94.6% | 30.2% (inactive) | 85.6% | -0.589 (inactive) | 1.6e-05 (inactive) | 0.00465 (inactive) | 1.64% (inactive) | 6.76% (inactive) |
| Cc1c(Br)c(C(F)(F)F)nn1CC(=O)NCCN1CCOCC1 | 412 | 1.6% (inactive) | 0.2% (inactive) | 86.5% | -39.7% (inactive) | 114% | -0.553 (inactive) | -5.2e-05 (inactive) | 0.00496 (inactive) | 1.54% (inactive) | 21.8% (inactive) |
| COc1ccccc1N1CCN(C(=O)c2ccc3nc(-c4ccco4)c(-c4ccco4)nc3c2)CC1 | 570 | -15.9% (inactive) | 5.2% (inactive) | 136% | -44.3% (inactive) | 115% | -0.324 (inactive) | 3.6e-06 (inactive) | 0.005 (inactive) | 16.2% (inactive) | 8.44% (inactive) |
| CCCNS(=O)(=O)c1ccc(OCC(=O)Nc2ccccc2F)cc1 | 408 | 8.2% (inactive) | -23% (inactive) | 99.5% | -57.2% (inactive) | 100% | -0.557 (inactive) | -2.6e-05 (inactive) | 0.00506 (inactive) | 19.7% (inactive) | 15.2% (inactive) |
| CC(C)(C)NC(=O)Cn1nnc(-c2cccs2)n1 | 238 | 6.4% (inactive) | 23.3% (inactive) | 99% | -3.4% (inactive) | 85.2% | -0.508 (inactive) | -1.3e-05 (inactive) | 0.00413 (inactive) | 1.59% (inactive) | -13% (inactive) |
| COC(=O)c1onc(C(=O)c2ccccc2)c1C(=O)OC | 405 | 2.7% (inactive) | -4.5% (inactive) | 103% | -67.9% (inactive) | 114% | -0.568 (inactive) | -4.3e-05 (inactive) | 0.00647 (inactive) | 16.3% (inactive) | 12.9% (inactive) |
| N#CC1=C(N)n2c(s/c(=C\c3ccco3)c2=O)=C(C#N)C1c1ccco1 (centres undefined) | 422 | -2.2% (inactive) | 8.3% (inactive) | 106% | -34.4% (inactive) | 116% | -0.565 (inactive) | -3.6e-05 (inactive) | 0.00353 (inactive) | 19.5% (inactive) | 38% (inactive) |
